Test [1] is described as follows: Inhibition of recombinant human thrombin R165A mutant expressed in BHK cells using S2238 as substrate after overnight incubation at 25 degC. An outline of the steps: (§1)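 BHK-expressed, HPC4 immunoaffinity-purified thrombins, activated from prothrombin form. Active-site concentration from amidolysis and antithrombin titration. Enzyme (1.5−7.5 nM final) incubated overnight at 25 °C with inhibitor in Tris pH 7.4 buffer in coated cuvettes. Residual activity from S2238 initial rate at A405, using at least 9−10 points. Logistic fit gives IC50. Ratio is mutant IC50 over wild-type IC50.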

Test [2] is filed under the species Homo sapiens. Kind of test: (§2) Binding affinity to human plasma alpha-thrombin exosite-1 using spectrozyme TH as substrate after overnight incubation at 25 degC by spectrophotometric analysis in presence of 15 nM hirugen peptide. The class given is cell-free.
Test [3] can be described thus: as §2. The format is cell-free.
The species entered for test [4] is Homo sapiens. Description: (§3) Binding affinity to human plasma alpha-thrombin exosite-2 using spectrozyme TH as substrate after overnight incubation at 25 degC by spectrophotometric analysis in presence of 1 uM heparin octasaccharide. The class given is cell-free.
The nature of test [5]: as §3. The format is cell-free.
Test [6] in a line: Inhibition of recombinant human thrombin R93A mutant expressed in BHK cells using S2238 as substrate after overnight incubation at 25 degC. The method in brief:
as §1

Test [7] deals with Plasma. Description: Anticoagulant activity in human plasma assessed as increase in activated partial […] time at 139 uM after 4 mins by fibrometric analysis relative to control. The class given is functional. The method in brief:
(§4)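 Citrated human plasma, one-stage recalcification, fibrometer read-out. APTT: 90 μL plasma + 10 μL inhibitor or vehicle + prewarmed 0.2% ellagic acid, 4 min, then 25 mM CaCl2 (37 °C). PT: inhibitor + plasma 30 s at 37 °C, then prewarmed thromboplastin. Duplicates. Quadratic trend line fit gives concentration doubling clotting time versus vehicle blank.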

Test [8] in a line: Inhibition of recombinant human thrombin R173A mutant expressed in BHK cells using S2238 as substrate after overnight incubation at 25 degC. An outline of the steps:
as §1

The species entered for test [9] is Homo sapiens. Kind of test: (§5) Binding affinity to human plasma alpha-thrombin exosite-2 using spectrozyme TH as substrate after overnight incubation at 25 degC by spectrophotometric analysis in presence of 42.6 uM unfractionated heparin. The format is cell-free.
Test [10] in a line: as §5. The class given is cell-free.
Test [11] can be described thus: Inhibition of human plasma alpha-thrombin assessed as spectrozyme TH hydrolysis preincubated for 10 mins by spectrophotometric analysis. The class given is cell-free. An outline of the steps:
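Human plasma α-thrombin (5 nM final) with inhibitor (1−900 μM final) in 20 mM Tris-HCl pH 7.4, 100 mM NaCl, 2.5 mM CaCl2, 0.1% PEG8000, PEG20000-coated cuvettes, 10 min. Spectrozyme TH then added (30 μM final). Initial rate from A405 increase. Residual activity fitted by logistic equation with floating Hill slope, Y0, YM to give IC50.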

The subject of test [12] is Plasma. Description: Anticoagulant activity in human plasma assessed as increase in prothrombin time at 568 uM after 30 secs by fibrometric analysis relative to control. The format is functional. An outline of the steps: as §4
A short description of test [13]: Inhibition of recombinant human thrombin K240A mutant expressed in BHK cells using S2238 as substrate after overnight incubation at 25 degC. The method in brief:
as §1

Test [14] deals with Coagulation factor X (Homo sapiens) (UniProt P00742). Description: Inhibition of human factor 10a at 365 uM.
For test [15], the species on record is Homo sapiens. Description: (§6) Binding affinity to human plasma alpha-thrombin exosite-2 using spectrozyme TH as substrate after overnight incubation at 25 degC by spectrophotometric analysis in presence of 12.8 uM unfractionated heparin. The format is cell-free.
The nature of test [16]: as §6. The format is cell-free.
The species entered for test [17] is Homo sapiens. Kind of test: (§7) Binding affinity to human plasma alpha-thrombin exosite-1 using spectrozyme TH as substrate after overnight incubation at 25 degC by spectrophotometric analysis in presence of 3 nM hirugen peptide. The format is cell-free.
Test [18] in a line: as §7. The format is cell-free.

The structures appear in SMILES notation. Activity calls are given as the source filed them. The calls are words filed in the database; no cut-off is given here.

One molecule from ChEMBL document CHEMBL2396594, “Designing allosteric regulators of thrombin. Exosite 2 features multiple subsites that can be targeted by sulfated small molecules for inducing inhibition” (J Med Chem, 2013) can be followed below.

Broadly, the pIC50 is −log10 of the IC50, conventionally taken in molar units.

Sequence of Coagulation factor X (Homo sapiens) (P00742 41-179 limits assumed): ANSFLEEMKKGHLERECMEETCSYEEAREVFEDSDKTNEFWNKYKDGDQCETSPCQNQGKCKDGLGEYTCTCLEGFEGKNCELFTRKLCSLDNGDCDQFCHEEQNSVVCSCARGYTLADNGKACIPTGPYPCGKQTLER
Sequence of Coagulation factor X (Homo sapiens) (P00742 235-488 limits assumed): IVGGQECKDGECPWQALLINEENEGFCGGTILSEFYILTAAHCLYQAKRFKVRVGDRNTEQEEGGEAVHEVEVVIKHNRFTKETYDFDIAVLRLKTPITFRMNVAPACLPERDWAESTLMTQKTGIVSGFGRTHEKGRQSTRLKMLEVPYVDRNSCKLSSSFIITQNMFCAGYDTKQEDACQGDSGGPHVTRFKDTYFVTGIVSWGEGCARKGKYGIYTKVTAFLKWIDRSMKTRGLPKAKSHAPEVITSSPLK

For the molecule `CCOC(=O)c1c(C)oc2cc(OC)c(OCc3oc4cc(OC)c(OCc5oc6cc(OC)c(OS(=O)(=O)[O-])cc6c5C(=O)OCC)cc4c3C(=O)OCC)cc12.[Na+]`, the pIC50 in test [1] is on record as 6.59; in test [6], 6.73; in [8] it was 6.59; in test [13], 6.57. For the same molecule, the pIC50(app) in the test filed under Homo sapiens [2] came to 6.04; in the test filed under Homo sapiens [4] it was 5.87; in the test filed under Homo sapiens [9], 5.26; in the test listed under Homo sapiens [15] it was 5.68; in the test listed under Homo sapiens [17] it was 6.07. Also, the IC50 in test [3] is 900 nM; in [5] it was 1300 nM; in [6], 190 nM; in [10], 5600 nM; in test [11] (read-out: IC50), 670 nM; in test [11] (read-out: pIC50 (converted)), 676 nM. The values for the IC50 in test [13], in [16] and in test [18] were 270 nM, 2100 nM and 900 nM, respectively. The “fold change (FC)” value in the test with Plasma [7] and in the test with Plasma [12] was 2 throughout. Besides, in [14], the inhibition entry was “inactive”.
